Data: ChEMBL document CHEMBL5661979, “Pharmacological inhibition of BMK1 suppresses tumor growth through promyelocytic leukemia protein” (Cancer Cell, 2010)
Activity calls are given as the source filed them. The rule behind the calls is not given here.

What was measured:
[1] = molecular target: Serine/threonine-protein kinase Nek8 (Homo sapiens, UniProt Q86SG6); assay: Inhibition of NEK8 in human HeLa cells lysate pre incubated for 15 mins followed by ADP acyl phosphate probe addition and measured after 10 mins by LC-MS/MS analysis; format: subcellular
Sequence of Serine/threonine-protein kinase Nek8 (Q86SG6 whole entry): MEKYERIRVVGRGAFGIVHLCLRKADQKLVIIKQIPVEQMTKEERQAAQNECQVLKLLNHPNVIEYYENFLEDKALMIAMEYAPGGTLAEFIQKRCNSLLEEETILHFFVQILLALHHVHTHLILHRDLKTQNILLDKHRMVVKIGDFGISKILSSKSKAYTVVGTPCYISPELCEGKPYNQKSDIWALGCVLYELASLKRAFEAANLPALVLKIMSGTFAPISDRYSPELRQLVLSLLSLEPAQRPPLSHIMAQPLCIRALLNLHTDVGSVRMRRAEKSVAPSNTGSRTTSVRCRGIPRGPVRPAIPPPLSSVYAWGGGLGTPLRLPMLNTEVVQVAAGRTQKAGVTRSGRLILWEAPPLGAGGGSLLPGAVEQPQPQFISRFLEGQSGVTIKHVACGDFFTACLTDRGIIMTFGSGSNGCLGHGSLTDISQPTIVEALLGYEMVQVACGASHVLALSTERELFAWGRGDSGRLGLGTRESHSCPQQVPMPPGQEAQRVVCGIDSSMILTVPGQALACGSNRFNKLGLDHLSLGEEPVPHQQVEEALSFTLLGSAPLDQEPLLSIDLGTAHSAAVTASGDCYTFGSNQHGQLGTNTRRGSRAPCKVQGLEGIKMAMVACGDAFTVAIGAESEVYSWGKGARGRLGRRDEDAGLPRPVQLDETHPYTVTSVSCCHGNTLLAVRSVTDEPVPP

[2] = molecular target: PAN2-PAN3 deadenylation complex subunit PAN3 (Homo sapiens, UniProt Q58A45); assay: Inhibition of PAN3 in human HeLa cells lysate pre incubated for 15 mins followed by ADP acyl phosphate probe addition and measured after 10 mins by LC-MS/MS analysis; format: subcellular
Sequence of PAN2-PAN3 deadenylation complex subunit PAN3 (Q58A45 whole entry, one chain of several): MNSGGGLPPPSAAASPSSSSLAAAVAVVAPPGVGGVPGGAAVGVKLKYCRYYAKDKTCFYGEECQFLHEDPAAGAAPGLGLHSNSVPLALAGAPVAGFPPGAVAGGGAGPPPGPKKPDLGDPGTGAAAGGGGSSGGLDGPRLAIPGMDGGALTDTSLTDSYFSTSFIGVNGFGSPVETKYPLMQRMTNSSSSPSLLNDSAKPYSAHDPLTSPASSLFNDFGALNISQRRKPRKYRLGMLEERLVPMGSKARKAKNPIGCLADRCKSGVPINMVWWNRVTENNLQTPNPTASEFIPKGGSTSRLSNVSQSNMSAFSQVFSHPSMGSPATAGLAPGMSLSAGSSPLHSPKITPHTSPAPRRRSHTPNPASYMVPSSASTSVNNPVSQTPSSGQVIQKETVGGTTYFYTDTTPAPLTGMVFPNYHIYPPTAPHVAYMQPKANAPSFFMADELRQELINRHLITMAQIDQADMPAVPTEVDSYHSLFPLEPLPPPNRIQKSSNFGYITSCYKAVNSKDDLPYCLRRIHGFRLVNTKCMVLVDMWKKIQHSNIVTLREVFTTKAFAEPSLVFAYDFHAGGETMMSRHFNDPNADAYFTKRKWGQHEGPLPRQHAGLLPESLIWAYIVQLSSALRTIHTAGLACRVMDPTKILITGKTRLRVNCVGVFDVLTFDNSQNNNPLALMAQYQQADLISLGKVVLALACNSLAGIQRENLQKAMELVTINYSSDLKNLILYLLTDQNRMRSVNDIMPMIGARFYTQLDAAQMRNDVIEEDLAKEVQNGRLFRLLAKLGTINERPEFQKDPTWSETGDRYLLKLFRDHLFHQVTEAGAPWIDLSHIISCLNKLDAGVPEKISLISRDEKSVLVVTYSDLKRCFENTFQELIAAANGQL

[3] = molecular target: T1, Dual specificity mitogen-activated protein kinase kinase 5 (Homo sapiens) (UniProt Q13163); assay: Inhibition of MAP2K5 in human HeLa cells lysate at 2 uM pre incubated for 15 mins followed by ADP acyl phosphate probe addition and measured after 10 mins by LC-MS/MS analysis relative to control; format: subcellular; settings: time 25.0 min
T1 sequence (whole entry): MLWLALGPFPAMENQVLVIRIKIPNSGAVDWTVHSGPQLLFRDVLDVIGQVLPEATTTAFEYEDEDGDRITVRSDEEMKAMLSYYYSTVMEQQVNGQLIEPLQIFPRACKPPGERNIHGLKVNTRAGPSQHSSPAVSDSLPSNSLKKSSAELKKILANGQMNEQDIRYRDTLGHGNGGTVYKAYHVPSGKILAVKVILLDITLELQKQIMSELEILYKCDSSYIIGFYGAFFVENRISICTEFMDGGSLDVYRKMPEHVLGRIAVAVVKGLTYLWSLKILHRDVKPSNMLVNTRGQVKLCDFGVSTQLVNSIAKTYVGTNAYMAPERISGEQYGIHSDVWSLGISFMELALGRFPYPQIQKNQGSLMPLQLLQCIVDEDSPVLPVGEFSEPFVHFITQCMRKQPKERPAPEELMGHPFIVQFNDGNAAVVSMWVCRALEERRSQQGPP

[4] = molecular target: Mitogen-activated protein kinase 14 (Homo sapiens, UniProt Q16539); assay: Inhibition of p38a in human HeLa cells lysate at 50 uM pre incubated for 15 mins followed by ATP acyl phosphate probe addition and measured after 10 mins by LC-MS/MS analysis relative to control; format: subcellular; settings: time 25.0 min
Sequence of Mitogen-activated protein kinase 14 (Q16539 whole entry): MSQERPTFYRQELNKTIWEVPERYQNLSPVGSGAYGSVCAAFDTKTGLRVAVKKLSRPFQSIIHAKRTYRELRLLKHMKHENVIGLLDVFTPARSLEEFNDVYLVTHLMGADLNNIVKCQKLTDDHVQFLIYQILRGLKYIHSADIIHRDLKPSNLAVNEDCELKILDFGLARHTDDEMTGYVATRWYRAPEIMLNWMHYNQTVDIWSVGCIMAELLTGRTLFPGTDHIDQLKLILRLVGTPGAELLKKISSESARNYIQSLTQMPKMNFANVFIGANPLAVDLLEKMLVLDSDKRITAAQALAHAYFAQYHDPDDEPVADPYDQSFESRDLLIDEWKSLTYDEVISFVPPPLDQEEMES

[5] = molecular target: T2, Mitogen-activated protein kinase kinase kinase 7 (Homo sapiens) (UniProt O43318); assay: Inhibition of TAK1 in human HeLa cells lysate at 50 uM pre incubated for 15 mins followed by ATP acyl phosphate probe addition and measured after 10 mins by LC-MS/MS analysis relative to control; format: subcellular; settings: time 25.0 min
T2 sequence (whole entry): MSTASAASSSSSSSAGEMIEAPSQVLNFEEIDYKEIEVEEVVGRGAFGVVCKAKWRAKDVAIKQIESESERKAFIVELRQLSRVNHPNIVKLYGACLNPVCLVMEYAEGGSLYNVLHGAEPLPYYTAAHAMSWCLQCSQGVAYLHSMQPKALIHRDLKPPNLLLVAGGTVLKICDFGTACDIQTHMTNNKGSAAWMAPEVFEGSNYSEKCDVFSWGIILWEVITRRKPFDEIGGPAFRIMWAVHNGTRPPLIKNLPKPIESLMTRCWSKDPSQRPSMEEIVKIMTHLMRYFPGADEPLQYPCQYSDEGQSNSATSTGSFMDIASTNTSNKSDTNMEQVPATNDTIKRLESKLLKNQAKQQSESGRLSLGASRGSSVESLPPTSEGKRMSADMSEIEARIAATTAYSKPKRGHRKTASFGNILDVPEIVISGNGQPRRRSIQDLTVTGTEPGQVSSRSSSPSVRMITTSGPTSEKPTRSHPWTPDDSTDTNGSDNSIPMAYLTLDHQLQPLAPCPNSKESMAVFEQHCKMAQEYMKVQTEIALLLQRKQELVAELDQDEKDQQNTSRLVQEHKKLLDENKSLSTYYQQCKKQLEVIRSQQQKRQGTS

[6] = molecular target: T3, Serine/threonine-protein kinase Sgk3 (Homo sapiens) (UniProt Q96BR1); assay: Inhibition of SGK3 in human HeLa cells lysate at 50 uM pre incubated for 15 mins followed by ATP acyl phosphate probe addition and measured after 10 mins by LC-MS/MS analysis relative to control; format: subcellular; settings: time 25.0 min
T3 sequence (whole entry): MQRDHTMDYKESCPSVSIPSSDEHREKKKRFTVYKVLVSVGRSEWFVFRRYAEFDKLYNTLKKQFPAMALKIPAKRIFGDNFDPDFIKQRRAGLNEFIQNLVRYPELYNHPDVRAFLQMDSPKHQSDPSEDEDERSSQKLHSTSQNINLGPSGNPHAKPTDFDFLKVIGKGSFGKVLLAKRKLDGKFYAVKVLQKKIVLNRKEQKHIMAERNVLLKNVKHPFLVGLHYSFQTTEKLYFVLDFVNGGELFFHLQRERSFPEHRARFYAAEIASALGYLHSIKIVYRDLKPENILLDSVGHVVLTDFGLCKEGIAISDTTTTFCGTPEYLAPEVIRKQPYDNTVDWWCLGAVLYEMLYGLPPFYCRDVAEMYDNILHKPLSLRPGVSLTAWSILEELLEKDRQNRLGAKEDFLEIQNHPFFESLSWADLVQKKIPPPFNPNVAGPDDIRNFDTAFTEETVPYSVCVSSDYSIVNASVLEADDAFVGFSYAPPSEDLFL

[7] = molecular target: Interleukin-1 receptor-associated kinase 1 (Homo sapiens, UniProt P51617); assay: Inhibition of IRAK1 in human HeLa cells lysate at 10 uM pre incubated for 15 mins followed by ATP acyl phosphate probe addition and measured after 10 mins by LC-MS/MS analysis relative to control; format: subcellular; settings: time 25.0 min
Sequence of Interleukin-1 receptor-associated kinase 1 (P51617 whole entry, looked up): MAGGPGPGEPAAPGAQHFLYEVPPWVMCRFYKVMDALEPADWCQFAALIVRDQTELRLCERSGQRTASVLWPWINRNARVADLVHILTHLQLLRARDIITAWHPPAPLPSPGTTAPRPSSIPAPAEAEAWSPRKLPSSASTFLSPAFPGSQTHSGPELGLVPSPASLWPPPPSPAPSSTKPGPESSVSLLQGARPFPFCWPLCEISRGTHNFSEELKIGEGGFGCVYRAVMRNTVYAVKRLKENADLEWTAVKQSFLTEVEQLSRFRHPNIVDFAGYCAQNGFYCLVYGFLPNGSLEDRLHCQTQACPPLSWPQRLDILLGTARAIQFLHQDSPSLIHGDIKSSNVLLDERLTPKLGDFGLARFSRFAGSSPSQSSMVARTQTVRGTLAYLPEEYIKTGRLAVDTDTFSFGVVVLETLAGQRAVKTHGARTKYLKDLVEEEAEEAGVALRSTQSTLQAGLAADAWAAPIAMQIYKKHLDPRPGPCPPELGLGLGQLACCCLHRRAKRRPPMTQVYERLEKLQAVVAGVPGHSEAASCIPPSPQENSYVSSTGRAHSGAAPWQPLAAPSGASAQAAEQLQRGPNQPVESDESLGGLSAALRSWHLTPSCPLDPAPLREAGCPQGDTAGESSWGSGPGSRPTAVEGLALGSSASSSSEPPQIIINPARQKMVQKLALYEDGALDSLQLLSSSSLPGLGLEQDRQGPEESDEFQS

[8] = molecular target: Interferon-induced, double-stranded RNA-activated protein kinase (Homo sapiens, UniProt P19525); assay: Inhibition of PKR in human HeLa cells lysate at 10 uM pre incubated for 15 mins followed by ATP acyl phosphate probe addition and measured after 10 mins by LC-MS/MS analysis relative to control; format: subcellular; settings: time 25.0 min
Sequence of Interferon-induced, double-stranded RNA-activated protein kinase (P19525 whole entry): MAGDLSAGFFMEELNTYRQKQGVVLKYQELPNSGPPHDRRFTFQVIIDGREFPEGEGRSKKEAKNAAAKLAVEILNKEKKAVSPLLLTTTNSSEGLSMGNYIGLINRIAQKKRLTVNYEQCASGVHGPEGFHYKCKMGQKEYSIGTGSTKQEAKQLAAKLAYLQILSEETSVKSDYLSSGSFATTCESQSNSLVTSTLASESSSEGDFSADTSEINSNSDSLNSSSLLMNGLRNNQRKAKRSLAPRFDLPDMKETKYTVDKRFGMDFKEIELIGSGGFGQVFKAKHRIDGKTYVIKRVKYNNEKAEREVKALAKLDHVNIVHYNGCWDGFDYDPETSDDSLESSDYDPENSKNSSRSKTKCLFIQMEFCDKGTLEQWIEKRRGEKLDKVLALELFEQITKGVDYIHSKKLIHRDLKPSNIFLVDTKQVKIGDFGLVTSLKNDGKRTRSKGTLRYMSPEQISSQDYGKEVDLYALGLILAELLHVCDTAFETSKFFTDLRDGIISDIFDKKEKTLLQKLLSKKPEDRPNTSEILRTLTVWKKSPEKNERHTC

[9] = molecular target: Calcium/calmodulin-dependent protein kinase type 1D (Homo sapiens, UniProt Q8IU85); assay: Inhibition of CAMK1d in human HeLa cells lysate at 2 uM pre incubated for 15 mins followed by ATP acyl phosphate probe addition and measured after 10 mins by LC-MS/MS analysis relative to control; format: subcellular; settings: time 25.0 min
Sequence of Calcium/calmodulin-dependent protein kinase type 1D (Q8IU85 whole entry, looked up, the tested form may be a part): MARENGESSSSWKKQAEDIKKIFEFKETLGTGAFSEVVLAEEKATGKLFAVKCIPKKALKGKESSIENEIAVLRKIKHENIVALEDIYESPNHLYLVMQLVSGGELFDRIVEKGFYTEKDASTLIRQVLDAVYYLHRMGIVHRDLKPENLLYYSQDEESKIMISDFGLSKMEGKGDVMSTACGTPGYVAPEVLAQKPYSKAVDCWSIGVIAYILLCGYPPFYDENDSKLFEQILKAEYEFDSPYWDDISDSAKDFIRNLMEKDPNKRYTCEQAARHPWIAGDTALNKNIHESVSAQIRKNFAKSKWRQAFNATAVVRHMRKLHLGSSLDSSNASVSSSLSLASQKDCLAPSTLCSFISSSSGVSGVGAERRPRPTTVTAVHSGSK
Method in brief: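 KiNativ-type profiling in HeLa lysate (5 mg/mL total protein). Lysate preincubated 15 min with inhibitor at 50, 10, 2, 0.8 or 0 μM, then ATP or ADP acylphosphate probe added (5 μM final) for 10 min. Reaction stopped with urea and analysed by targeted MS, using up to four fragment ions per kinase peptide-probe conjugate. % inhibition calculated against untreated lysate. Duplicate reactions.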

HeLa = assay: Antiproliferative activity against human HeLa cells assessed as reduction in cell viability at 5 uM after 48 hrs by MTT assay; format: functional, cell-based
Method in brief: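 HeLa cells were infected with empty adenovirus or adenovirus encoding dominant-negative BMK1(AEF). After 24 hr they were treated with or without 5 μM drug for 48 hr and read by MTT. % growth inhibition = (1 − MTT of group / MTT of Ad-EV-only cells) × 100. n = 3.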

In the case of `CCOc1cc(N2CCC(O)CC2)ccc1Nc1ncc2c(n1)N(C)c1ccccc1C(=O)N2C`, the IC50 [1] is reported as > 50 µM, the IC50 [2] is reported as > 50 µM and the inhibition [3] is reported as 19.1%. The inhibition [4] was 31.4%, the inhibition [5] was 15.7% and the inhibition [6] was -0.9%. For the same compound, the inhibition [7] was 1.9%, the inhibition [8] was -2.3% and the inhibition [9] was 4.4%. The Activity (HeLa) was “Active”.
